Measurements gathered from unrelated publications.
pIC50: −log10 of the molar value.
Target: Acetylcholinesterase (ACHE, Homo sapiens, UniProt P22303)
Action: inhibitor

Compound	effect on	technique	pIC50
O=[N+]([O-])c1c[nH]c(-c2n[nH]c(=S)n2/N=C/c2ccc(Cl)cc2[N+](=O)[O-])c1	enzyme activity	Ellman	4.82
COc1cccc(C(=O)NCCN2CCCCC2)c1	enzyme activity	Ellman	5.28
CSc1ccc(C=NNC(=O)c2cc(-c3cn(C)c4ccccc34)on2)cc1	enzyme activity		< 4.00
C#CCN(C)CCOc1cccc(CN(C)c2c3c(nc4ccccc24)CCCC3)c1	enzyme activity	Ellman	5.38
COc1ccc(S(=O)(=O)Oc2cccc(C=NNC(=O)c3ccc(F)cc3)c2)cc1	enzyme activity	Ellman	7.05
Cn1cc(-c2cc(C(=O)NN=Cc3ccncc3)no2)c2ccccc21	enzyme activity		< 4.00
C#CCN(C)CCCCCCCCOc1cccc(CN(C)c2c3c(nc4ccccc24)CCCC3)c1	enzyme activity	Ellman	5.36
Cn1cc(-c2cc(C(=O)NN=Cc3ccccc3O)no2)c2ccccc21	enzyme activity		< 4.00
O=[N+]([O-])c1c[nH]c(-c2n[nH]c(=S)n2/N=C/c2ccc(Cl)c([N+](=O)[O-])c2)c1	enzyme activity	Ellman	4.88
O=C(NCCN1CCCCC1)c1ccc(Cl)cc1	enzyme activity	Ellman	4.34
Cn1cc(-c2cc(C(=O)NN=Cc3ccccc3Cl)no2)c2ccccc21	enzyme activity		< 4.00
O=C(NCCN1CCCCC1)c1ccccc1F	enzyme activity	Ellman	7.89
O=[N+]([O-])c1c[nH]c(-c2n[nH]c(=S)n2/N=C/c2ccc(C(F)(F)F)cc2)c1	enzyme activity	Ellman	5.29
C#CCN(C)CCCOc1cccc(CN(C)c2c3c(nc4ccccc24)CCCC3)c1	enzyme activity	Ellman	5.55
O=[N+]([O-])c1c[nH]c(-c2n[nH]c(=S)n2/N=C/c2c(O)cc(O)cc2O)c1	enzyme activity	Ellman	5.21
C#CCN(C)CCCCOc1cccc(CN(C)c2c3c(nc4ccccc24)CCCC3)c1	enzyme activity	Ellman	5.22

Compound	effect on	technique	pIC50
COc1ccc(S(=O)(=O)Oc2ccc3ccccc3c2C=NNC(=O)c2ccc(F)cc2)cc1	enzyme activity	Ellman	6.94
O=C(NCCN1CCCCC1)c1ccc([N+](=O)[O-])cc1	enzyme activity	Ellman	5.62
O=[N+]([O-])c1c[nH]c(-c2n[nH]c(=S)n2/N=C/c2ccc(F)cc2O)c1	enzyme activity	Ellman	5.15
C#CCN(C)CCCCCCOCc1ccc(CN(C)c2c3c(nc4ccccc24)CCCC3)cc1	enzyme activity	Ellman	5.80
O=[N+]([O-])c1c[nH]c(-c2n[nH]c(=S)n2/N=C/c2ccc(Cl)c(Cl)c2)c1	enzyme activity	Ellman	4.85
O=C(NCCN1CCCCC1)c1ccccc1[N+](=O)[O-]	enzyme activity	Ellman	4.72
CCN(CC)c1ccc(C=NNC(=O)c2ccc(F)cc2)c(OS(=O)(=O)c2ccc(OC)cc2)c1	enzyme activity	Ellman	7.08
CN(C)c1ccc(/C=N/n2c(-c3cc([N+](=O)[O-])c[nH]3)n[nH]c2=S)c(O)c1	enzyme activity	Ellman	4.67
Cn1cc(-c2cc(C(=O)NN=Cc3cccc([N+](=O)[O-])c3)no2)c2ccccc21	enzyme activity		4.34
C#CCN(C)CCCCCOc1cccc(CN(C)c2c3c(nc4ccccc24)CCCC3)c1	enzyme activity	Ellman	5.59
O=C(NCCN1CCCCC1)c1ccccc1Cl	enzyme activity	Ellman	7.05
CNC(=O)c1ccc(-c2cnn3ccc(C(=O)N(C)c4ccc(Cl)c(C(=O)O)c4)cc23)cc1	cell-free assay		< 4.52
C#CCN(C)CCCCOCc1ccc(CN(C)c2c3c(nc4ccc(C)cc24)CCCC3)cc1	enzyme activity	Ellman	4.79
COc1ccc(/C=N/n2c(-c3cc([N+](=O)[O-])c[nH]3)n[nH]c2=S)cc1	enzyme activity	Ellman	4.60
COc1ccc(S(=O)(=O)Oc2ccccc2C=NNC(=O)c2ccc(F)cc2)cc1	enzyme activity	Ellman	6.97
